Assay results collected from several papers.
Lines come from different studies, so protocols differ.

SMILES	system	conditions	concentration
CC(C)c1cc(C(=O)NCCN)c2cnn(C(C)C)c2n1	female BALB/c mouse, plasma	intraperitoneal, 50 mg/kg, 15 min	2010 ng/mL
NCc1cc2c(cc1F)C(=O)N(C1CCC(=O)NC1=O)C2 (centres unmarked)	male CD-1 mouse, plasma	oral, 10 mg/kg, 1 h	81 ng/mL
Cc1ccc2c(c1)C(=O)[C@]1(O)CCN(c3ccc4nc(C)ccc4c3)C1=N2	mouse, plasma	intraperitoneal, 10 mg/kg, 30 min	700 nM
O=C1CCC(N2Cc3cc(C4CCN(Cc5ccccc5)CC4)ccc3C2=O)C(=O)N1 (centres unmarked)	male CD-1 mouse, plasma	oral, 3 mg/kg, 4.98 min	49.6 ng/mL
CC1(C)NC(=O)N(c2ccc(F)c(Br)c2)C1=O	male Swiss mouse, plasma	oral, 100 mg/kg, 1 h	29700 ng/mL
OCc1nc2ccc(NCc3ccc(C(F)(F)F)cc3)cc2[nH]1	male BALB/c mouse, brain	intravenous, 1 mg/kg, 6 h	26.1 ng/g
CN(C)C(=O)c1cc2cnc(Nc3ccc(-c4ccc5c(=O)cc(N6CCOCC6)oc5c4)cc3)nc2n1C1CCCC1	BALB/c mouse, brain	oral, 20 mg/kg, 2 h, single dose	108 ng/g
Cc1nc2ccc(OCc3ccc(C(F)(F)F)cc3)cc2[nH]1	male BALB/c mouse, brain	oral, 10 mg/kg, 72 h	2.7 ng/g
O=Cc1cc2c(cc1F)C(=O)N(C1CCC(=O)NC1=O)C2 (centres unmarked)	male CD-1 mouse, plasma	intravenous, 1 mg/kg, 1.02 min	17.2 ng/mL
CC(C)(C)S(=O)(=O)c1cc2c(Nc3ccc4scnc4c3)ncnc2cc1OCCOP(=O)(O)O	BALB/c mouse, plasma	oral, 10 mg/kg, 6 h	21 ng/mL
O=C1CCC(N2Cc3cc(CO)c(F)cc3C2=O)C(=O)N1 (centres unmarked)	male CD-1 mouse, plasma	intravenous, 1 mg/kg, 4 h	1.7 ng/mL
CC1(C)NC(=O)N(c2ccc(F)c(S(C)(=O)=O)c2)C1=O	male Swiss mouse, plasma	oral, 100 mg/kg, 48 h	20 ng/mL
CCOC(=O)c1c(NC(=O)CNC(C)C)sc2c1CCCCC2	male mouse, brain	intraperitoneal, 100 mg/kg, 30 min	15800 ng/g
CC(C)n1ncc2c(C(=O)NCC3(C)CNC3)cc(C3CC3)nc21	female BALB/c mouse, plasma	intraperitoneal, 50 mg/kg, 8 h	240 ng/mL
